Reference: paper PMC9305210 (British Journal of Clinical Pharmacology, 2022)

What was measured:
[1] = Safety and tolerability; type: in vivo, human; conditions: for tolerability: 100‐400 mg/day for up to 14 days, healthy subjects; for TEAE leading to discontinuation: one subject
How it was run: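 Randomized, double-blind, placebo-controlled; cohorts of 8 (6:2) healthy adults given oral solution daily for a planned 14 days after ≥8 h fast, confined on site days −3 to 15 plus 1 follow-up day. Monitoring covered AEs, physical examination, BMI, vital signs, ECG and clinical laboratory tests. Subjects with ≥1 treatment-emergent AE counted across all subjects receiving at least one dose.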

[2] = Urine pharmacokinetics; type: in vivo, human; conditions: for Ae t, mean (CV%) / f e, mean (CV%): urine
[3] = Soticlestat total, n = 30, listed as soticlestat

O=C(c1cccnc1-c1ccncc1)N1CCC(O)(Cc2ccccc2)CC1 [Soticlestat, soticlestat]
Number of subjects (%): Deaths ([1]; 300 mg BID, n = 6): 0
Number of subjects (%) with SAEs ([1]; 300 mg QD, n = 6): 0
Number of subjects (%) with TEAEs ([1]; 300 mg QD, n = 6): 1 (16.7)
Number of subjects (%) with TEAEs: Leading to discontinuation ([1]; 300 mg QD, n = 6): 0
Number of subjects (%) with TEAEs: Mild ([1]; 300 mg QD, n = 6): 1 (16.7)
Number of subjects (%) with TEAEs: Moderate ([1]; 300 mg QD, n = 6): 0
Number of subjects (%) with TEAEs: Not related ([1]; 300 mg QD, n = 6): 0
Number of subjects (%) with TEAEs: Related ([1]; 300 mg QD, n = 6): 1 (16.7)
Number of subjects (%) with TEAEs: Severe ([1]; 300 mg QD, n = 6): 0
Number of subjects (%): Deaths ([1]; 300 mg QD, n = 6): 0
Number of subjects (%) with SAEs ([1]; 400 mg QD, n = 6): 0
Number of subjects (%) with TEAEs ([1]; 400 mg QD, n = 6): 5 (83.3)
Number of subjects (%) with TEAEs: Leading to discontinuation ([1]; 400 mg QD, n = 6): 0
Number of subjects (%) with TEAEs: Mild ([1]; 400 mg QD, n = 6): 4 (66.7)
Number of subjects (%) with TEAEs: Moderate ([1]; 400 mg QD, n = 6): 1 (16.7)
Number of subjects (%) with TEAEs: Not related ([1]; 400 mg QD, n = 6): 1 (16.7)
Number of subjects (%) with TEAEs: Related ([1]; 400 mg QD, n = 6): 4 (66.7)
Number of subjects (%) with TEAEs: Severe ([1]; 400 mg QD, n = 6): 0
Number of subjects (%): Deaths ([1]; 400 mg QD, n = 6): 0
Number of subjects (%) with SAEs ([1]; 600 mg QD, n = 6): 0
Number of subjects (%) with TEAEs ([1]; 600 mg QD, n = 6): 3 (50.0)
Number of subjects (%) with TEAEs: Leading to discontinuation ([1]; 600 mg QD, n = 6): 1 (16.7)
Number of subjects (%) with TEAEs: Mild ([1]; 600 mg QD, n = 6): 2 (33.3)
Number of subjects (%) with TEAEs: Moderate ([1]; 600 mg QD, n = 6): 0
Number of subjects (%) with TEAEs: Not related ([1]; 600 mg QD, n = 6): 0
Number of subjects (%) with TEAEs: Related ([1]; 600 mg QD, n = 6): 3 (50.0)
Number of subjects (%) with TEAEs: Severe ([1]; 600 mg QD, n = 6): 1 (16.7)
Number of subjects (%): Deaths ([1]; 600 mg QD, n = 6): 0
tolerability [1]: generally well tolerated
tolerability ([1]; listed as soticlestat): well tolerated in most healthy subjects up to 400 mg daily
Number of subjects (%) with SAEs ([1]; Soticlestat total, n = 30): 0
Number of subjects (%) with TEAEs ([1]; Soticlestat total, n = 30): 14 (46.7)
Number of subjects (%) with TEAEs: Leading to discontinuation ([1]; Soticlestat total, n = 30): 2 (6.7)
Number of subjects (%) with TEAEs: Mild ([1]; Soticlestat total, n = 30): 12 (40.0)
Number of subjects (%) with TEAEs: Moderate ([1]; Soticlestat total, n = 30): 1 (3.3)
Number of subjects (%) with TEAEs: Not related ([1]; Soticlestat total, n = 30): 1 (3.3)
Number of subjects (%) with TEAEs: Related ([1]; Soticlestat total, n = 30): 13 (43.3)
Number of subjects (%) with TEAEs: Severe ([1]; Soticlestat total, n = 30): 1 (3.3)
Number of subjects (%): Deaths ([1]; Soticlestat total, n = 30): 0
Number of subjects (%) with TEAEs [1, 3]: 14
Number of subjects (%) with TEAEs: Related [1, 3]: 13
clinical laboratory (including hormones), vital signs, physical examination, eye examination or electrocardiographic findings ([1]; all doses): No clinically significant findings
liver function test results ([1]; all doses): No subjects had abnormal liver function test results
number of TEAE events considered related to soticlestat ([1]; all doses): 31
proportion of TEAEs transient and mild in intensity ([1]; all doses): 91%
serious AEs ([1]; all doses): No serious AEs were reported
proportion of TEAEs transient and mild in intensity ([1]; all doses, listed as soticlestat): over 90%
outcome of TEAEs ([1]; before study exit on day 15): reversible and resolved without treatment
TEAE leading to discontinuation ([1]; 300 mg BID (cohort 3), study day 9): mild event of confusional state
TEAE leading to discontinuation ([1]; 600 mg QD (cohort 4), study day 10): severe event of acute psychosis
total number of TEAEs reported ([1]; subjects administered soticlestat, all doses): 45
renal excretion / renal elimination ([2]; all doses): negligible
Ae t, mean (CV%) ([2]; Ae τ = Ae 12, soticlestat 300 mg BID oral solution, day 1): 0.490 (75.9) mg
Ae t, mean (CV%) ([2]; Ae τ = Ae 24, soticlestat 100 mg QD oral solution, day 1): 0.0900 (25.6) mg
Ae t, mean (CV%) ([2]; Ae τ = Ae 24, soticlestat 100 mg QD oral solution, day 14): 0.0800 (30.0) mg
Ae t, mean (CV%) ([2]; Ae τ = Ae 24, soticlestat 300 mg QD oral solution, day 1): 0.660 (84.3) mg
Ae t, mean (CV%) ([2]; Ae τ = Ae 24, soticlestat 300 mg QD oral solution, day 14): 0.56 (83.4) mg
Ae t, mean (CV%) ([2]; Ae τ = Ae 24, soticlestat 400 mg QD oral solution, day 1): 0.920 (47.7) mg
Ae t, mean (CV%) ([2]; Ae τ = Ae 24, soticlestat 400 mg QD oral solution, day 14): 1.01 (31.9) mg
Ae t, mean (CV%) ([2]; Ae τ = Ae 24, soticlestat 600 mg QD oral solution, day 1): 1.440 (74.4) mg
f e, mean (CV%) ([2]; soticlestat 100 mg QD oral solution, day 1): 0.0900 (25.6) %
f e, mean (CV%) ([2]; soticlestat 100 mg QD oral solution, day 14): 0.0800 (30.0) %
f e, mean (CV%) ([2]; soticlestat 300 mg BID oral solution, day 1): 0.160 (75.9) %
f e, mean (CV%) ([2]; soticlestat 300 mg QD oral solution, day 1): 0.220 (84.3) %
f e, mean (CV%) ([2]; soticlestat 300 mg QD oral solution, day 14): 0.190 (83.4) %
f e, mean (CV%) ([2]; soticlestat 400 mg QD oral solution, day 1): 0.230 (47.7) %
f e, mean (CV%) ([2]; soticlestat 400 mg QD oral solution, day 14): 0.250 (31.9) %
f e, mean (CV%) ([2]; soticlestat 600 mg QD oral solution, day 1): 0.240 (74.4) %
